Data on 46 molecules can be found in ChEMBL document CHEMBL2150889, “Azetidinyl oxadiazoles as potent mGluR5 positive allosteric modulators” (Bioorg Med Chem Lett, 2012).

Where only a bound is given, the exact number is not on record here.

The target of assay [1] is T1, Metabotropic glutamate receptor 5 (Homo sapiens, UniProt P41594). The assay can be described thus: Positive allosteric modulation of human mGluR5 expressed in recombinant HEK293 cells by FLIPR assay. In kind it is cell-based. Also on record: Activity: concentration or dose not given beside the values. Put shortly: (§1)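 HEK293 cells recombinantly expressing human mGluR5 were seeded at 2×10^4 cells/well on poly-D-lysine. They were incubated overnight at 37 °C in glutamate/glutamine-free medium, then loaded for 1 h at 37 °C with calcium 5 dye containing 3 U/ml glutamic pyruvic transaminase and 3 mM sodium pyruvate. Calcium flux was read by FLIPR.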

Assay [2] addresses T1, Metabotropic glutamate receptor 5. The assay can be described thus: Negative allosteric modulation of human mGluR5 expressed in recombinant HEK293 cells by FLIPR assay. It counts as cell-based. To be noted: for inhibition: concentration not given here. The essentials: as §1

Usually EC50 stands for the concentration needed to bring the measured effect to its halfway point. By Emax is commonly meant the greatest response seen or fitted, relative to the assay's reference. The IC50 is the concentration at which inhibition is half-maximal. `Cc1cccc(-c2noc([C@@H]3CCN3C(=O)Cc3ccc(F)cc3)n2)c1`: in assay [1], the Activity came to 30%, the 50% effective concentration (EC50) was 1900 nM and the Emax turned out to be 24%. For the same molecule, in assay [2], the 50% inhibitory concentration (IC50) is more than 10000 nM.
On the same counts, the results for `O=C(C1CCC(C(F)(F)F)CC1)N1CC(c2nc(-c3cccc(Cl)c3)no2)C1` (stereo unspecified) are 5%, 1000 nM, 40% and more than 10000 nM.
As usually defined, the inhibition is how much of the control response was suppressed. For the molecule `Cc1cccc(-c2noc(C3CN(C(=O)C4CCCC4)C3)n2)c1`, in assay [1], the concentration giving a half-maximal response (EC50) is more than 10000 nM and the Emax is -7%. In addition, in assay [2], the IC50 stood at 2500 nM and the inhibition was determined as 70%.
Taken in the same sequence, the figures for `Cc1ccc(S(=O)(=O)N2CC(c3nc(-c4cccc(Cl)c4)no3)C2)cc1` were more than 10000 nM, 2%, 920 nM and 75%.
Consider `O=C(N1CCCC(F)C1)N1CC(c2nc(-c3cccc(Cl)c3)no2)C1` (stereo unspecified), for which, in assay [1], the Activity is 81%, the half-maximal effective concentration (EC50) came out at 200 nM and the Emax stood at 51%. For the same molecule, in assay [2], the IC50 was more than 10000 nM.
Turning to `O=C([C@H]1CC2CCC1C2)N1CC(c2nc(-c3ccccc3)no2)C1` (stereo partly specified), in assay [1], the EC50 was 120 nM and the Emax was found to be 160%.
As for `O=C([C@@H]1CC2CCC1C2)N1CC(c2nc(-c3cccc(Cl)c3)no2)C1` (stereo partly specified), in assay [1], the EC50 worked out at 98 nM and the Emax is 66%.
In the case of `O=C(N1CCCCC1)N1CC(c2nc(-c3cccc(Cl)c3)no2)C1`, in assay [1], the Activity worked out at 87%, the concentration giving a half-maximal response (EC50) turned out to be 370 nM and the Emax was determined as 44%. The IC50 in assay [2] was more than 10000 nM.
For the molecule `O=C(C1CCC(F)(F)CC1)N1CC(c2nc(-c3cccc(F)c3)no2)C1`, in assay [1], the EC50 amounted to 520 nM and the Emax was determined as 53%. Moreover, in assay [2], the IC50 was more than 10000 nM and the inhibition is 11%.
Taken in the same sequence, the figures for `Cc1ccc(S(=O)(=O)N2CC(c3nc(-c4cccc(C)c4)no3)C2)cc1` were more than 10000 nM, 1%, 670 nM and 80%.
Taken in the same sequence, the figures for `Cc1cccc(-c2noc(C3CN(C(=O)C4CCC(C(F)(F)F)CC4)C3)n2)c1` (stereo unspecified) were 1000 nM, 36%, more than 10000 nM and 3%.
Take `O=C([C@H]1CC2CCC1C2)N1CC(c2nc(-c3cccc(Cl)c3)no2)C1` (stereo partly specified): in assay [1], the EC50 was found to be 74 nM and the Emax came out at 120%.
With `O=C(c1ccc(F)c(F)c1)N1CC(c2nc(-c3cccc(F)c3)no2)C1`, in assay [1], the Activity amounted to 50%, the 50% effective concentration (EC50) is 3200 nM and the Emax is 35%. Besides, the IC50 in assay [2] is more than 10000 nM.
Regarding `CC1CCN(C(=O)N2CC(c3nc(-c4cccc(Cl)c4)no3)C2)CC1`, in assay [1], the EC50 is 865 nM and the Emax was determined as 66%. Also, the IC50 in assay [2] is more than 10000 nM.
Taken in the same sequence, the figures for `COC1CCN(C(=O)N2CC(c3nc(-c4cccc(Cl)c4)no3)C2)CC1` were more than 10000 nM, 11% and more than 10000 nM.
Regarding `CC1CCN(C(=O)N2CC(c3nc(-c4cccc(Cl)c4)no3)C2)C1` (stereo unspecified), in assay [1], the EC50 was more than 10000 nM and the Emax was found to be 88%. Moreover, in assay [2], the IC50 was more than 10000 nM and the inhibition is 80%.
Take `Cc1cccc(-c2noc(C3CN(C(=O)C4CCC(F)(F)CC4)C3)n2)c1`: in assay [1], the Activity came to 3%, the EC50 turned out to be 590 nM and the Emax came to 36%. Moreover, the half-maximal inhibitory concentration (IC50) in assay [2] is more than 10000 nM.
Taken in the same sequence, the figures for `O=C(Cc1ccc(F)cc1)N1CC[C@H]1c1nc(-c2cccc(F)c2)no1` were 12%, 1200 nM, 29% and more than 10000 nM.
Taken in the same sequence, the figures for `Cc1cccc(-c2noc(C3CN(C(=O)c4ccc(Cl)cc4)C3)n2)c1` were 6.3%, 7100 nM, 33% and more than 10000 nM.
Regarding `Cc1cccc(-c2noc(C3CN(C(=O)C4CCCC(C)C4)C3)n2)c1` (stereo unspecified), in assay [1], the Activity came to 19%, the EC50 stood at 500 nM and the Emax is 46%. The IC50 in assay [2] was more than 10000 nM.
As to `Cc1cccc(-c2noc(C3CN(S(=O)(=O)c4ccc(F)cc4)C3)n2)c1`, in assay [1], the EC50 is more than 10000 nM and the Emax came to 6%. In assay [2], the IC50 was determined as 950 nM and the inhibition came to 74%.
For `Cc1cccc(-c2noc(C3CN(C(=O)c4ccc(F)cc4)C3)n2)c1`, in assay [1], the EC50 worked out at 1400 nM and the Emax turned out to be 32%. Besides, in assay [2], the concentration for half-maximal inhibition (IC50) is more than 10000 nM and the inhibition is 50%.
Take `O=C(C1CCCCC1)N1CC(c2nc(-c3cccc(F)c3)no2)C1`: in assay [1], the Activity is 19%, the EC50 turned out to be 1000 nM and the Emax stood at 46%. The half-maximal inhibitory concentration (IC50) in assay [2] was more than 10000 nM.
Take `Cc1cccc(-c2noc(C3CN(S(=O)(=O)c4ccc(Cl)cc4)C3)n2)c1`: in assay [1], the half-maximal effective concentration (EC50) was more than 10000 nM and the Emax amounted to 3%. For the same molecule, in assay [2], the IC50 stood at 1100 nM and the inhibition worked out at 75%.
Consider `O=C(N1CCCCCC1)N1CC(c2nc(-c3cccc(Cl)c3)no2)C1`, for which, in assay [1], the Activity was found to be 41%, the EC50 was determined as 47 nM and the Emax came out at 44%. The IC50 in assay [2] is more than 10000 nM.
On the same counts, the results for `Cc1cccc(-c2noc([C@@H]3CCN3C(=O)c3ccc(F)c(F)c3)n2)c1` are 92%, 1500 nM, 51% and more than 10000 nM.
Consider `Cc1cccc(S(=O)(=O)N2CC(c3nc(-c4cccc(Cl)c4)no3)C2)c1`, for which, in assay [1], the 50% effective concentration (EC50) is more than 10000 nM and the Emax was -2%. In addition, in assay [2], the IC50 was determined as 390 nM and the inhibition was found to be 82%.
On the same counts, the results for `O=C(C1CCCO1)N1CC(c2nc(-c3cccc(Cl)c3)no2)C1` (stereo unspecified) are more than 10000 nM, -3%, 890 nM and 79%.
Turning to `CC1CN(C(=O)N2CC(c3nc(-c4cccc(Cl)c4)no3)C2)CC(C)O1` (stereo unspecified), the EC50 in assay [1] was more than 10000 nM. For the same molecule, in assay [2], the half-inhibitory concentration (IC50) came out at 990 nM and the inhibition stood at 51%.
`O=C(Cc1cccc(F)c1)N1CC[C@H]1c1nc(-c2cccc(F)c2)no1`: in assay [1], the Activity came out at 75%, the concentration for a half-maximal effect (EC50) is 2400 nM and the Emax was 52%. In assay [2], the concentration for half-maximal inhibition (IC50) is more than 10000 nM.
For the molecule `Cc1cccc(-c2noc(C3CN(C(=O)C4CCOCC4)C3)n2)c1`, in assay [1], the EC50 is more than 10000 nM and the Emax is -2%. Besides, in assay [2], the IC50 came to 1800 nM and the inhibition turned out to be 74%.
Taken in the same sequence, the figures for `Cc1cccc(-c2noc(C3CN(S(=O)(=O)c4cccc(C)c4)C3)n2)c1` were more than 10000 nM, -4%, 650 nM and 76%.
Taken in the same sequence, the figures for `Cc1cccc(-c2noc(C3CN(C(=O)C4CCC4)C3)n2)c1` were more than 10000 nM, 3%, 1000 nM and 77%.
With `Cc1cccc(-c2noc(C3CN(C(=O)C4CCCCC4)C3)n2)c1`, in assay [1], the Activity is 20%, the EC50 was determined as 950 nM and the Emax amounted to 45%. Further, the half-maximal inhibitory concentration (IC50) in assay [2] was more than 10000 nM.
For the molecule `O=C([C@@H]1CC2CCC1C2)N1CC(c2nc(-c3ccccc3)no2)C1` (stereo partly specified), in assay [1], the EC50 worked out at 400 nM and the Emax came out at 88%.
Turning to `Cc1ccc(C(=O)N2CC(c3nc(-c4cccc(F)c4)no3)C2)cc1`, in assay [1], the Activity came out at 30%, the EC50 was found to be 6800 nM and the Emax came to 27%. Also, the IC50 in assay [2] was more than 10000 nM.
On the same counts, the results for `O=C(C1CCC(C(F)(F)F)CC1)N1CC(c2nc(-c3cccc(F)c3)no2)C1` (stereo unspecified) are 37%, 680 nM, 56% and more than 10000 nM.
On the same counts, the results for `O=C(C1CCC2(CCC2)CC1)N1CC(c2nc(-c3cccc(Cl)c3)no2)C1` are 24%, 1100 nM, 40% and more than 10000 nM.
As to `Cc1cccc(-c2noc(C3CN(C(=O)C4CCOC4)C3)n2)c1` (stereo unspecified), in assay [1], the EC50 was more than 10000 nM and the Emax is -7%. Besides, in assay [2], the IC50 worked out at 1300 nM and the inhibition worked out at 80%.
On the same counts, the results for `Cc1cccc(-c2noc([C@@H]3CCN3C(=O)c3ccc(C#N)cc3)n2)c1` are more than 10000 nM, 88%, 1400 nM and 72%.
Taken in the same sequence, the figures for `O=C(C1CCC1)N1CC(c2nc(-c3cccc(Cl)c3)no2)C1` were more than 10000 nM, -7%, 1500 nM and 75%.
Taken in the same sequence, the figures for `COC1CCCN(C(=O)N2CC(c3nc(-c4cccc(Cl)c4)no3)C2)C1` (stereo unspecified) were more than 10000 nM, -14%, 1830 nM and 80%.
`CC1CCC(C(=O)N2CC(c3nc(-c4cccc(Cl)c4)no3)C2)CC1` (stereo unspecified): in assay [1], the Activity was found to be 120%, the EC50 stood at 1500 nM and the Emax was determined as 75%. The IC50 in assay [2] is more than 10000 nM.
For the molecule `Cc1cccc(-c2noc([C@@H]3CCN3C(=O)c3ccccc3F)n2)c1`, in assay [1], the EC50 is more than 10000 nM and the Emax was found to be 6.2%. In addition, in assay [2], the concentration for half-maximal inhibition (IC50) is 1800 nM and the inhibition stood at 58%.
Taken in the same sequence, the figures for `Cc1cccc(-c2noc(C3CN(C(=O)C4CCCO4)C3)n2)c1` (stereo unspecified) were more than 10000 nM, 3%, 1900 nM and 79%.
As to `O=C([C@@H]1CC2CCC1C2)N1CC(c2nc(-c3cccc(F)c3)no2)C1` (stereo partly specified), in assay [1], the EC50 turned out to be 100 nM and the Emax came to 110%.
